Data set [1] can be described thus: Elimination rate constant in C57BL/6 mouse at 40 mg/kg, ip measured upto 24 hrs by LC-MS/MS analysis. In kind it is ADME, organism-based. Conditions: in vivo. In a few lines:
(§1)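 Single IP dose in 5% DMSO/5% Tween-80/90% saline to WT male C57Bl/6 mice, 7–10 months old; n = 4 per time point. Saphenous sampling at 0.08–0.5 h, then terminal trunk blood at 1–6 h. Plasma extracted with methanol plus internal standard and analyzed by LC-MS/MS; mean ± SEM.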

Data set [2] can be described thus: Relative bioavailability in C57BL/6 mouse at 100 mg/kg […] by LC-MS/MS analysis. In kind it is ADME, organism-based. The note with it: in vivo.
The subject of data set [3] is Danio rerio. The data set is described as follows: In vivo agonist activity at human GFP-tagged PPARalpha in transgenic zebrafish assessed as increase in GFP expression in yolk sac at 0.5 uM measured after 14 hrs by microscopy.
Data set [4] in a line: Terminal half life in C57BL/6 mouse at 40 mg/kg, ip […] by LC-MS/MS analysis. In kind it is ADME, organism-based. The note with it: in vivo, read-out: beta t1/2 (converted).
Data set [5] concerns Danio rerio. The data set is described as follows: In vivo agonist activity at human GFP-tagged PPARalpha in transgenic zebrafish assessed as increase in GFP expression in muscle at 0.5 uM measured after 14 hrs by microscopy.
Data set [6] is described as follows: Cmax in C57BL/6 mouse at 100 mg/kg, po measured upto 24 hrs by LC-MS/MS analysis. It counts as ADME, organism-based. Details: time < 24 hrs, dose 100 mg/kg, route po. The note with it: in vivo. In a few lines: (§2)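 Single oral dose given in peanut butter pellets to WT male C57Bl/6 mice acclimated 7 days to drug-free pellets; n = 4 per time point. Saphenous blood at 0.25–2 h, terminal collection at 4–38 h. Plasma extracted with methanol containing internal standard, LC-MS/MS with negative-ion ESI MRM. Parameters reported as mean ± SEM; Frel is oral vs IP.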

Data set [7] concerns the target T1, Peroxisome proliferator-activated receptor gamma (Mus musculus) (UniProt P37238).
T1 sequence (whole entry): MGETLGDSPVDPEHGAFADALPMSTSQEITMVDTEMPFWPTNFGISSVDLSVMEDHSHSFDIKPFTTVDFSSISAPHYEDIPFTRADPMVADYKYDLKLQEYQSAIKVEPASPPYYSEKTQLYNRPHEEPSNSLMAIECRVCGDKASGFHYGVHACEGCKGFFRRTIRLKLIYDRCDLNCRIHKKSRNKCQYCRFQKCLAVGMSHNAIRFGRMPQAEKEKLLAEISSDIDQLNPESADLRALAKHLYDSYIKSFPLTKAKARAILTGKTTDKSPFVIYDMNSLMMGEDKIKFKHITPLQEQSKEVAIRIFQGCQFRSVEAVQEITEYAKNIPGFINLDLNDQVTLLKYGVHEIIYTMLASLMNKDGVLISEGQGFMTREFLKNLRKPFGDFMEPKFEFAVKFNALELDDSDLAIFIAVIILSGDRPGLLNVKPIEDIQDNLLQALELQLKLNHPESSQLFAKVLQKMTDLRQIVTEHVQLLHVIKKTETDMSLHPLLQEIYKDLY
The data set is described as follows: Agonist activity at human PPARgamma in mouse 3T3-L1 cells assessed as induction of Glut4 mRNA expression at 25 uM incubated for 11 days by quantitative real-time PCR analysis. The note with it: filed as agonist, time 11.0 day. (In general: Real-time PCR tracks product formation cycle by cycle.)

Data set [8] is described as follows: Apparent oral clearance in C57BL/6 mouse at 40 mg/kg, ip […] by LC-MS/MS analysis. Conditions: in vivo. In kind it is ADME, organism-based.
Data set [9] can be described thus: AUC (0 to infinity) in C57BL/6 mouse at 40 mg/kg, ip measured upto 24 hrs by LC-MS/MS analysis. Details: time < 24 hrs, dose 40 mg/kg, route ip. It counts as ADME, organism-based. Conditions: in vivo. In a few lines: as §1
For data set [10], the target named is T2, Peroxisome proliferator-activated receptor alpha (Mus musculus) (UniProt P23204).
T2 sequence (whole entry): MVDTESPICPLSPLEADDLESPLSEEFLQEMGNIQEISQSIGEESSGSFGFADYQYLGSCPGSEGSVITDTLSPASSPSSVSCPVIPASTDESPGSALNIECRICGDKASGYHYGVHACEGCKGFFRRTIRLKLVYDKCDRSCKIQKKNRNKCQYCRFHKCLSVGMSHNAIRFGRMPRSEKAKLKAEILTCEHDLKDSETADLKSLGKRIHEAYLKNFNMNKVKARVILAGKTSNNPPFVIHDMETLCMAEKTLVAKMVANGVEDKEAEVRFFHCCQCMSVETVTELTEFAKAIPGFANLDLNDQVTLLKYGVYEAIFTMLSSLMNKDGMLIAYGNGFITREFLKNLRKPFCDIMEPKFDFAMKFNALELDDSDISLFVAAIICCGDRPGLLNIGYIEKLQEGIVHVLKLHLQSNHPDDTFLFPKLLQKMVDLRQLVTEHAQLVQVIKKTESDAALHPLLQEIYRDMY
The experiment in a line: Agonist activity at human PPARalpha in mouse hepatocytes assessed as induction of cd36 mRNA expression at 50 uM incubated for 16 hrs by quantitative real-time PCR analysis. Conditions: Hepatocyte, filed as agonist. It counts as cell-based. A digest of the protocol:
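Collagenase-perfused mouse primary hepatocytes from WT mice, plated 2 h in attachment medium, overnight in M199 with 5% charcoal-stripped FBS and 1 nM insulin. Treated next day in serum-free M199 with 50 μM compound for 16 h. RNA qPCR (SYBR Green), comparative Ct method.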

Data set [11] in a line: Cmax in C57BL/6 mouse at 40 mg/kg, ip measured upto 24 hrs by LC-MS/MS analysis. In kind it is ADME, organism-based. The arrangement: dose 40 mg/kg, time < 24 hrs, route ip. The note with it: in vivo. In a few lines: as §1
The nature of data set [12]: AUC (0 to infinity) in C57BL/6 mouse at 100 mg/kg, po […] by LC-MS/MS analysis. In kind it is ADME, organism-based. The arrangement: dose 100 mg/kg, route po. Conditions: in vivo.
Data set [13] in a line: Terminal half life in C57BL/6 mouse at 100 mg/kg, po measured upto 24 hrs by LC-MS/MS analysis. In kind it is ADME, organism-based. The note with it: in vivo, read-out: beta t1/2 (converted). In a few lines:
as §2

Data set [14] has as its system Danio rerio. The experiment in a line: In vivo agonist activity at human GFP-tagged PPARalpha in transgenic zebrafish assessed as increase in GFP expression in brain at 0.5 uM measured after 14 hrs by microscopy.
Data set [15] is described as follows: Elimination rate constant in C57BL/6 mouse at 100 mg/kg, po […] by LC-MS/MS analysis. It counts as ADME, organism-based. Conditions: in vivo.
Data set [16] concerns Danio rerio. The experiment in a line: In vivo agonist activity at human GFP-tagged PPARalpha in transgenic zebrafish assessed as increase in GFP expression in heart at 1.5 uM measured after 14 hrs by microscopy.
Data set [17] deals with Danio rerio. The data set is described as follows: In vivo agonist activity at human GFP-tagged PPARalpha in transgenic zebrafish assessed as increase in GFP expression in brain at 1.5 uM measured after 14 hrs by microscopy.
Data set [18] has as its system Danio rerio. The data set is described as follows: In vivo agonist activity at human GFP-tagged PPARalpha in transgenic zebrafish assessed as increase in GFP expression in muscle at 1.5 uM measured after 14 hrs by microscopy.

Activity calls are given as the source filed them. The rule behind the calls is not given here.

What is called bioavailability is the share of a dose that reaches the circulation, judged against a reference dose that is usually intravenous. Lower therefore signals little systemic uptake. For orientation: Cmax means the peak of the concentration-time curve. The CL/F is clearance divided by bioavailability, as obtained after extravascular dosing. By AUC(0-inf) is commonly meant the area under the concentration-time curve extrapolated to infinity. Low values mean low exposure, high ones high exposure. In data set [1], `CCCCCCCCCCCCCCCc1cccc(OC(C)(C)C(=O)O)c1` gave a k el at 24 h of 4.83e-05 s⁻¹. The bioavailability in [2] came out at 38%. The outcome (in the data set on Danio rerio [3]; in the data set with Danio rerio [5]; in [7]; in [10]; in the data set on Danio rerio [14]) was Active. Further, the half-life was 4 h in data set [4] and 2.3 h in data set [13]. Also, the values for the Cmax in [6] and in [11] were 76 µg/mL and 102 µg/mL, respectively. The CL/F in data set [8] turned out to be 0.0534 L/h/kg. Also, the AUC(0-inf) came out at 748 µg·h/mL in [9] and 717 µg·h/mL in [12]. This compound gave a k el in data set [15] of 8.28e-05 s⁻¹.
Take `CCCCCCCCCCCCCCCc1cccc(OC(C)=O)c1C(=O)O`: the result in the data set on Danio rerio [16], in the data set with Danio rerio [17] and in the data set with Danio rerio [18] was Active.

For the origin of these results see ChEMBL document CHEMBL5154715, “Phenolic Lipids Derived from Cashew Nut Shell Liquid to Treat Metabolic Diseases” (J Med Chem, 2022).
